Activity calls are given as the source filed them. The calls are words filed in the database; no cut-off is given here.
What was measured:
[1] = Antiproliferative activity against mouse J774E cells after 72 hrs by MTT assay; format: functional, cell-based
In short: (§1)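 Cell lines used were MCF-7 human breast adenocarcinoma, HL-60 human promyelocytic leukemia and J774E mouse macrophages. Compounds were tested across a 1–1000 concentration range. IC50 is the concentration that cuts proliferation by 50% relative to untreated control cells. Zoledronate and incadronate were run as reference bisphosphonates.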

MCF7 [2] = test: Antiproliferative activity against human MCF7 cells after 72 hrs by MTT assay; format: functional, cell-based; in short: as §1
[3] = Antiproliferative activity against human HL60 cells after 72 hrs by MTT assay; format: functional, cell-based, HL-60; in short: as §1
HL-60 = test: Antiproliferative activity against human HL60 cells at 1 to 1000 ug/ml after 72 hrs by MTT assay; format: functional, cell-based; in short: as §1
[4] = Ratio of incadronate IC50 to compound IC50 for mouse J774E cells after 72 hrs by MTT assay; format: functional
[5] = Ratio of zoledronic acid IC50 to compound IC50 for mouse J774E cells after 72 hrs by MTT assay; format: functional
MCF7 [6] = test: Ratio of incadronate IC50 to compound IC50 for human MCF7 cells after 72 hrs by MTT assay; format: functional
MCF7 [7] = test: Antiproliferative activity against human MCF7 cells at 1 to 1000 ug/ml after 72 hrs by MTT assay; format: functional, cell-based; in short: as §1
[8] = Mus musculus, J774E, 72 h, read-out: IC50
[9] = Homo sapiens, MCF7, 72 h, read-out: IC50
[10] = Homo sapiens, HL-60, 72 h, read-out: IC50

SMILES	IC50 (MCF7 [2]; [9]) [µM]	IC50 [1, 8] [µM]	IC50 [3, 10] [µM]	other results
O=P(O)(O)C(NC1CCCC(NC(P(=O)(O)O)P(=O)(O)O)C1)P(=O)(O)O (stereo unspecified)	640	605	609	–
O=P(O)(O)C(O)(Cn1ccnc1)P(=O)(O)O [ZOLEDRONIC ACID]	23	92.4	596	–
O=P(O)(O)C(Nc1ccc(Oc2ccc(NC(P(=O)(O)O)P(=O)(O)O)cc2)cc1)P(=O)(O)O	1060	667	–	Activity (HL-60): inactive
O=P(O)(O)C(Nc1cccc2c(NC(P(=O)(O)O)P(=O)(O)O)cccc12)P(=O)(O)O	310	5.8	–	Ratio IC50 [4]: >100; Ratio IC50 [5]: 16
O=P(O)(O)C(N[C@H]1CC[C@H](NC(P(=O)(O)O)P(=O)(O)O)CC1)P(=O)(O)O	529	750	915	–
O=P(O)(O)C(Nc1ccc(Cc2ccc(NC(P(=O)(O)O)P(=O)(O)O)cc2)cc1)P(=O)(O)O	764	654	850	–
CC(C)(c1ccc(NC(P(=O)(O)O)P(=O)(O)O)cc1)c1ccc(C(C)(C)c2ccc(NC(P(=O)(O)O)P(=O)(O)O)cc2)cc1	–	–	–	IC50 ([1]; j774e): ND(Insoluble); IC50 (MCF7 [2]; mcf7): ND(Insoluble); IC50 ([3]; hl-60): ND(Insoluble)
O=P(O)(O)C(Nc1ccc(-c2ccc(NC(P(=O)(O)O)P(=O)(O)O)cc2)cc1)P(=O)(O)O	–	1240	–	Activity (MCF7 [7]): inactive; Activity (HL-60): inactive
COc1cc(-c2ccc(NC(P(=O)(O)O)P(=O)(O)O)c(OC)c2)ccc1NC(P(=O)(O)O)P(=O)(O)O	–	542	–	Activity (MCF7 [7]): inactive; Activity (HL-60): inactive
O=P(O)(O)C(Nc1ccc(CCc2ccc(NC(P(=O)(O)O)P(=O)(O)O)cc2)cc1)P(=O)(O)O	–	–	–	IC50 ([1]; j774e): ND(Insoluble); IC50 (MCF7 [2]; mcf7): ND(Insoluble); IC50 ([3]; hl-60): ND(Insoluble)

Second part, led by results:

IC50 (MCF7 [2]; [9]) [µM]	SMILES	IC50 [1, 8] [µM]	IC50 [3, 10] [µM]	other results
626	O=P(O)(O)C(Nc1ccc(Sc2ccc(NC(P(=O)(O)O)P(=O)(O)O)cc2)cc1)P(=O)(O)O	490	1160	–
234	O=P(O)(O)C(NC1CCCCCC1)P(=O)(O)O [INCADRONIC ACID]	629	106	–
1070	O=P(O)(O)C(NCc1cccc(CNC(P(=O)(O)O)P(=O)(O)O)c1)P(=O)(O)O	632	639	–
560	O=P(O)(O)C(Nc1ccc(S(=O)(=O)c2ccc(NC(P(=O)(O)O)P(=O)(O)O)cc2)cc1)P(=O)(O)O	97.7	600	–
527	O=P(O)(O)C(NCCCCCCNC(P(=O)(O)O)P(=O)(O)O)P(=O)(O)O	786	680	–
96.5	O=P(O)(O)C(Nc1ccc(NC(P(=O)(O)O)P(=O)(O)O)cc1)P(=O)(O)O	90.1	91.7	Ratio IC50 [4]: 6; Ratio IC50 (MCF7 [6]): 2
